Reference: ChEMBL document CHEMBL3407418, “Fragment-based drug discovery of 2-thiazolidinones as BRD4 inhibitors: 2. Structure-based optimization” (J Med Chem, 2015)
Active and inactive are the calls of the source. No cut-off for these calls is given here.

What was measured:
Cytochrome P450 2D6 = Cytochrome P450 2D6 (Homo sapiens, UniProt P10635); test: Inhibition of CYP2D6 in human liver microsomes at 10 uM using dextromethorphan substrate preincubated for 5 mins before NADPH addition and measured after 20 mins post NADPH addition; format: ADME; details: microsomes, 20 min, 10 µM
Method in brief: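 Human liver microsomes 0.2 mg/mL, 1 mmol NADPH, 100 mmol phosphate pH 7.4, probe cocktail (10 μM midazolam, 100 μM testosterone, 10 μM dextromethorphan, 20 μM diclofenac, 100 μM phenacetin, 100 μM mephenytoin), test compound 10 μM or PBS; organic solvent <1%. 5 min preincubation at 37 °C, NADPH-generating system start, 20 min reaction; inhibition from metabolite formation relative to PBS.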

Cytochrome P450 1A2 = molecular target: T1, Cytochrome P450 1A2 (Homo sapiens, UniProt P05177); test: Time dependent inhibition of CYP1A2 in human liver microsomes at 10 uM using phenacetin substrate preincubated for 5 mins before NADPH addition and measured after 20 mins post NADPH addition; format: ADME
T1 sequence (P05177 whole entry): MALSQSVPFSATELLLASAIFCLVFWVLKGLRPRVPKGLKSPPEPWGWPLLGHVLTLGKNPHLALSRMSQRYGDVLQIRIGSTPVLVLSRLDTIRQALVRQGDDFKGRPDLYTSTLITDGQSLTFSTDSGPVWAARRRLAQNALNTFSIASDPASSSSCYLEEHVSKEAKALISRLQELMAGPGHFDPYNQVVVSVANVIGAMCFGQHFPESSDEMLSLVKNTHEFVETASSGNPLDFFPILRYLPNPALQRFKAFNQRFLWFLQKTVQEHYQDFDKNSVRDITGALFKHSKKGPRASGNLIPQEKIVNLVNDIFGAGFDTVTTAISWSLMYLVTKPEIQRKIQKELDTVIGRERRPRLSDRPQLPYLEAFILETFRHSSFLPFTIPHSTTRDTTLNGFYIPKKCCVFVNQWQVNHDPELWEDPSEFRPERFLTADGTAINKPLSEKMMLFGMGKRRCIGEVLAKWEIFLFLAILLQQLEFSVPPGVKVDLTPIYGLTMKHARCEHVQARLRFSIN

[1] = molecular target: Bromodomain-containing protein 4 (Homo sapiens, UniProt O60885); test: Inhibition of BRD4 in human HT-29 cells assessed as reduction in c-myc mRNA expression at 0.3125 uM after 24 hrs by RT-qPCR method; format: cell-based
Method in brief: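 HT-29 cells seeded overnight and exposed to compounds for 24 h; total RNA isolated, reverse-transcribed, and analysed by RT-qPCR with c-myc primers. Relative c-myc mRNA normalised to β-actin and expressed versus untreated control.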

Chain of Cytochrome P450 2D6 (P10635 whole entry): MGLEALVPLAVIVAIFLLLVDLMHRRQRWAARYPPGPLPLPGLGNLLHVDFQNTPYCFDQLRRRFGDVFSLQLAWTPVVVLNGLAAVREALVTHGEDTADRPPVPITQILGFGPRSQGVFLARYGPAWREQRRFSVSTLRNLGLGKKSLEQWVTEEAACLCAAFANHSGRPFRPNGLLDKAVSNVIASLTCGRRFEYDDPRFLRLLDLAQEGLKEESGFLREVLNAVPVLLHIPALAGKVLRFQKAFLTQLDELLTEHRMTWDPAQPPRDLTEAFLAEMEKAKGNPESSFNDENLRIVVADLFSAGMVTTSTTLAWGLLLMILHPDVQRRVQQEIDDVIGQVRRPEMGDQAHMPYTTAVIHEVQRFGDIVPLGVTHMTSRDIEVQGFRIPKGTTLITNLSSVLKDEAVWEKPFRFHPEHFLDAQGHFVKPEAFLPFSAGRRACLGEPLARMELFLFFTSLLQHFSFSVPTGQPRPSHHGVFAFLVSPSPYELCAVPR

| inhibition (INH) (Cytochrome P450 2D6) | TDI (Cytochrome P450 1A2) | inhibition [1] | SMILES |
| --- | --- | --- | --- |
| Not Active | – | – | COc1ccc(-c2csc(=O)[nH]2)cc1S(=O)(=O)NC1CCCC1 |
| – | Not Active | – | O=C(Nc1cc(-c2csc(=O)[nH]2)cc(S(=O)(=O)NC2CCCC2)c1)C1CC1 |
| – | Not Active | Active | Cc1c(N)cc(-c2csc(=O)[nH]2)cc1S(=O)(=O)NC1CCCC1 |
